In ChEMBL document CHEMBL2384906, “Biological activity, design, synthesis and structure activity relationship of some novel derivatives of curcumin containing sulfonamides” (Eur J Med Chem, 2013):
Converted amounts (≈) assume the structure as drawn.

Key:
Curvularia lunata [1] = assay: Antifungal activity against Curvularia lunata MTCC 581 after 48 hrs; type: functional; conditions: MTCC 581, 48 h
HCT-116 = assay: Cytotoxicity against human HCT116 cells after 24 hrs by MTT assay; type: functional, cell-based
Outline: (§1)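 The MTT assay seeded 5 × 10⁴ cells per well and grew them 24 h in RPMI 1640 with compound at 2.5–200 µM. Medium without cells was the blank and adriamycin the positive control. MTT was added for 4 h at 37 °C, formazan was solubilised, and absorbance was read at 570 nm. IC50 is the concentration that cuts viability 50% against untreated cells.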

Salmonella typhi [2] = assay: Antimicrobial activity against Salmonella typhi ATCC 23564 assessed as diameter of inhibition zone at 40 uM after 24 hrs by Kirby -Baur disc diffusion method; type: functional, Salmonella enterica subsp. enterica serovar Typhi; conditions: Salmonella enterica, ATCC 23564, 24 h; read-out: DIZ
Aspergillus niger [3] = assay: Antifungal activity against Aspergillus niger MTCC 1108 assessed as zone of inhibition at 80 uM after 48 hrs by disc diffusion method; type: functional; conditions: MTCC 1108, 48 h, read-out: IZ
Outline: (§2)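 Spores from 4-day potato dextrose agar cultures, suspended in sterile water at 1.5 × 10⁵ CFU/mL. 0.2 mL was spread on potato dextrose agar. 5 mm filter-paper discs soaked with test compound were laid on the lawn. Incubation was 48 h at 28 °C, then the inhibition zone was measured in mm. Fluconazole was the positive control and acetone the negative control.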

Curvularia lunata [4] = assay: Antifungal activity against Curvularia lunata MTCC 581 assessed as zone of inhibition at 40 uM after 48 hrs by disc diffusion method; type: functional; conditions: MTCC 581, 48 h, read-out: IZ; outline: as §2
Trichoderma viride [5] = assay: Antifungal activity against Trichoderma viride MTCC 1107 after 48 hrs; type: functional; conditions: MTCC 1107, 48 h
Bacillus cereus [6] = assay: Antimicrobial activity against Bacillus cereus MTCC 7350 assessed as diameter of inhibition zone at 40 uM after 24 hrs by Kirby -Baur disc diffusion method; type: functional; conditions: MTCC 7350, 24 h, read-out: DIZ
Outline: (§3)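 Kirby-Bauer disc diffusion was used. Acetone stocks (160 µM) were serially doubled down to 80, 40 and 20 µM. 4 µL of each went onto 5 mm sterile paper discs, which were dried 30 min at 50 °C. Inoculum was 1.5 × 10⁸ CFU/mL diluted to 3 × 10² CFU/mL, and 50 µL was spread on Mueller-Hinton agar. After 24 h at 37 °C the inhibition-zone diameter was measured. Ciprofloxacin served as positive control.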

Pseudomonas aeruginosa [7] = assay: Antimicrobial activity against Pseudomonas aeruginosa ATCC 15499 assessed as diameter of inhibition zone at 40 uM after 24 hrs by Kirby -Baur disc diffusion method; type: functional; conditions: ATCC 15499, 24 h, read-out: DIZ; outline: as §3
Curvularia lunata [8] = assay: Antifungal activity against Curvularia lunata MTCC 581 assessed as zone of inhibition at 80 uM after 48 hrs by disc diffusion method; type: functional; conditions: MTCC 581, 48 h, read-out: IZ; outline: as §2
Salmonella typhi [9] = assay: Antimicrobial activity against Salmonella typhi ATCC 23564 assessed as diameter of inhibition zone at 20 uM after 24 hrs by Kirby -Baur disc diffusion method; type: functional, Salmonella enterica subsp. enterica serovar Typhi; conditions: Salmonella enterica, ATCC 23564, 24 h; read-out: DIZ
Escherichia coli [10] = assay: Antimicrobial activity against Escherichia coli ATCC 35218 assessed as diameter of inhibition zone at 40 uM after 24 hrs by Kirby -Baur disc diffusion method; type: functional; conditions: ATCC 35218, 24 h, read-out: DIZ; outline: as §3
Trichoderma viride [11] = assay: Antifungal activity against Trichoderma viride MTCC 1107 assessed as zone of inhibition at 80 uM after 48 hrs by disc diffusion method; type: functional; conditions: MTCC 1107, 48 h, read-out: IZ; outline: as §2
HeLa = assay: Cytotoxicity against human HeLa cells after 24 hrs by MTT assay; type: functional, cell-based; outline: as §1
Salmonella typhi [12] = assay: Antimicrobial activity against Salmonella typhi ATCC 23564 assessed as diameter of inhibition zone at 80 uM after 24 hrs by Kirby -Baur disc diffusion method; type: functional, Salmonella enterica subsp. enterica serovar Typhi; conditions: Salmonella enterica, ATCC 23564, 24 h; read-out: DIZ
Pseudomonas aeruginosa [13] = assay: Antimicrobial activity against Pseudomonas aeruginosa ATCC 15499 assessed as diameter of inhibition zone at 20 uM after 24 hrs by Kirby -Baur disc diffusion method; type: functional; conditions: ATCC 15499, 24 h, read-out: DIZ; outline: as §3
Pseudomonas aeruginosa [14] = assay: Antimicrobial activity against Pseudomonas aeruginosa ATCC 15499 assessed as diameter of inhibition zone at 80 uM after 24 hrs by Kirby -Baur disc diffusion method; type: functional; conditions: ATCC 15499, 24 h, read-out: DIZ; outline: as §3
Salmonella typhi [15] = assay: Antimicrobial activity against Salmonella typhi ATCC 23564 after 24 hrs by broth micro serial dilution method; type: functional, Salmonella enterica subsp. enterica serovar Typhi; conditions: Salmonella enterica, ATCC 23564, 24 h
Aspergillus niger [16] = assay: Antifungal activity against Aspergillus niger MTCC 1108 assessed as zone of inhibition at 40 uM after 48 hrs by disc diffusion method; type: functional; conditions: MTCC 1108, 48 h, read-out: IZ; outline: as §2
Bacillus cereus [17] = assay: Antimicrobial activity against Bacillus cereus MTCC 7350 after 24 hrs by broth micro serial dilution method; type: functional; conditions: MTCC 7350, 24 h
Outline: (§4)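 This was broth microdilution in autoclaved Mueller-Hinton broth. 150 µL of compound per well was serially diluted […], and 50 µL of test organism was added. Plates were incubated 24 h at 37 °C and optical density was read.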

Staphylococcus aureus [18] = assay: Antimicrobial activity against Staphylococcus aureus ATCC 11632 after 24 hrs by broth micro serial dilution method; type: functional; conditions: ATCC 11632, 24 h; outline: as §4
Aspergillus flavus [19] = assay: Antifungal activity against Aspergillus flavus MTCC 1021 assessed as zone of inhibition at 20 uM after 48 hrs by disc diffusion method; type: functional; conditions: MTCC 1021, 48 h, read-out: IZ; outline: as §2
Escherichia coli [20] = assay: Antimicrobial activity against Escherichia coli ATCC 35218 after 24 hrs by broth micro serial dilution method; type: functional; conditions: ATCC 35218, 24 h; outline: as §4
Bacillus cereus [21] = assay: Antimicrobial activity against Bacillus cereus MTCC 7350 assessed as diameter of inhibition zone at 20 uM after 24 hrs by Kirby -Baur disc diffusion method; type: functional; conditions: MTCC 7350, 24 h, read-out: DIZ; outline: as §3
Curvularia lunata [22] = assay: Antifungal activity against Curvularia lunata MTCC 581 assessed as zone of inhibition at 20 uM after 48 hrs by disc diffusion method; type: functional; conditions: MTCC 581, 48 h, read-out: IZ; outline: as §2
Aspergillus niger [23] = assay: Antifungal activity against Aspergillus niger MTCC 1108 assessed as zone of inhibition at 20 uM after 48 hrs by disc diffusion method; type: functional; conditions: MTCC 1108, 48 h, read-out: IZ; outline: as §2
Escherichia coli [24] = assay: Antimicrobial activity against Escherichia coli ATCC 35218 assessed as diameter of inhibition zone at 20 uM after 24 hrs by Kirby -Baur disc diffusion method; type: functional; conditions: ATCC 35218, 24 h, read-out: DIZ; outline: as §3
Aspergillus niger [25] = assay: Antifungal activity against Aspergillus niger MTCC 1108 after 48 hrs; type: functional; conditions: MTCC 1108, 48 h
Staphylococcus aureus [26] = assay: Antimicrobial activity against Staphylococcus aureus ATCC 11632 assessed as diameter of inhibition zone at 40 uM after 24 hrs by Kirby -Baur disc diffusion method; type: functional; conditions: ATCC 11632, 24 h, read-out: DIZ; outline: as §3
QG-56 = assay: Cytotoxicity against human QG56 cells after 24 hrs by MTT assay; type: functional, cell-based; outline: as §1
Trichoderma viride [27] = assay: Antifungal activity against Trichoderma viride MTCC 1107 assessed as zone of inhibition at 20 uM after 48 hrs by disc diffusion method; type: functional; conditions: MTCC 1107, 48 h, read-out: IZ; outline: as §2
Aspergillus flavus [28] = assay: Antifungal activity against Aspergillus flavus MTCC 1021 after 48 hrs; type: functional; conditions: MTCC 1021, 48 h
Pseudomonas aeruginosa [29] = assay: Antimicrobial activity against Pseudomonas aeruginosa ATCC 15499 after 24 hrs by broth micro serial dilution method; type: functional; conditions: ATCC 15499, 24 h; outline: as §4
Mus musculus = assay: Antiinflammatory activity in mouse assessed as inhibition of carrageenan-induced increase in paw volume at 200 mg/kg administered 1 hr prior to carrageenan challenge measured after 3 hrs relative to control; type: functional
Outline: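 Mice were fasted 2 h and placed in groups of five. Controls received saline i.p. Phenylbutazone was given at 100 mg/kg i.p., curcumin at 200 mg/kg i.p., and derivatives at 200 mg/kg. After 1 h, 0.1 mL of 1% carrageenan in saline was injected subplantar into the right hind paw. Paw volume was followed by plethysmometer for 3 h, and % inhibition was calculated as (Vc − Vt)/Vc × 100.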

HepG2 = assay: Cytotoxicity against human HepG2 cells after 24 hrs by MTT assay; type: functional, cell-based; outline: as §1
Aspergillus flavus [30] = assay: Antifungal activity against Aspergillus flavus MTCC 1021 assessed as zone of inhibition at 40 uM after 48 hrs by disc diffusion method; type: functional; conditions: MTCC 1021, 48 h, read-out: IZ; outline: as §2
Staphylococcus aureus [31] = assay: Antimicrobial activity against Staphylococcus aureus ATCC 11632 assessed as diameter of inhibition zone at 80 uM after 24 hrs by Kirby -Baur disc diffusion method; type: functional; conditions: ATCC 11632, 24 h, read-out: DIZ; outline: as §3
Aspergillus flavus [32] = assay: Antifungal activity against Aspergillus flavus MTCC 1021 assessed as zone of inhibition at 80 uM after 48 hrs by disc diffusion method; type: functional; conditions: MTCC 1021, 48 h, read-out: IZ; outline: as §2
Bacillus cereus [33] = assay: Antimicrobial activity against Bacillus cereus MTCC 7350 assessed as diameter of inhibition zone at 80 uM after 24 hrs by Kirby -Baur disc diffusion method; type: functional; conditions: MTCC 7350, 24 h, read-out: DIZ; outline: as §3
Escherichia coli [34] = assay: Antimicrobial activity against Escherichia coli ATCC 35218 assessed as diameter of inhibition zone at 80 uM after 24 hrs by Kirby -Baur disc diffusion method; type: functional; conditions: ATCC 35218, 24 h, read-out: DIZ; outline: as §3
Trichoderma viride [35] = assay: Antifungal activity against Trichoderma viride MTCC 1107 assessed as zone of inhibition at 40 uM after 48 hrs by disc diffusion method; type: functional; conditions: MTCC 1107, 48 h, read-out: IZ; outline: as §2
Staphylococcus aureus [36] = assay: Antimicrobial activity against Staphylococcus aureus ATCC 11632 assessed as diameter of inhibition zone at 20 uM after 24 hrs by Kirby -Baur disc diffusion method; type: functional; conditions: ATCC 11632, 24 h, read-out: DIZ; outline: as §3

Question: Which results are given for `COc1cc(/C=C/C(CC(/C=C/c2ccc(O)c(OC)c2)=N/c2ccc(S(=O)(=O)Nc3nc(C)cc(C)n3)cc2)=N\c2ccc(S(=O)(=O)Nc3nc(C)cc(C)n3)cc2)ccc1O`?
Answer: MIC (Curvularia lunata [1]): 20 µM (≈ 17.8 µg/mL); IC50 (HCT-116): 25 µM; zone of inhibition at 40 µM (Salmonella typhi [2]): 21 mm; zone of inhibition at 80 µM (Aspergillus niger [3]): 14 mm; zone of inhibition at 40 µM (Curvularia lunata [4]): 16 mm; MIC (Trichoderma viride [5]): 20 µM (≈ 17.8 µg/mL); zone of inhibition at 40 µM (Bacillus cereus [6]): 18 mm; zone of inhibition at 40 µM (Pseudomonas aeruginosa [7]): 18 mm; zone of inhibition at 80 µM (Curvularia lunata [8]): 19 mm; zone of inhibition at 20 µM (Salmonella typhi [9]): 17 mm; zone of inhibition at 40 µM (Escherichia coli [10]): 19 mm; zone of inhibition at 80 µM (Trichoderma viride [11]): 22 mm; IC50 (HeLa): 25 µM; zone of inhibition at 80 µM (Salmonella typhi [12]): 24 mm; zone of inhibition at 20 µM (Pseudomonas aeruginosa [13]): 14 mm; zone of inhibition at 80 µM (Pseudomonas aeruginosa [14]): 23 mm; MIC (Salmonella typhi [15]): 40 µM (≈ 35.6 µg/mL); zone of inhibition at 40 µM (Aspergillus niger [16]): 12 mm; MIC (Bacillus cereus [17]): 40 µM (≈ 35.6 µg/mL); MIC (Staphylococcus aureus [18]): 40 µM (≈ 35.6 µg/mL); zone of inhibition at 20 µM (Aspergillus flavus [19]): 10 mm; MIC (Escherichia coli [20]): 20 µM (≈ 17.8 µg/mL); zone of inhibition at 20 µM (Bacillus cereus [21]): 11 mm; zone of inhibition at 20 µM (Curvularia lunata [22]): 12 mm; zone of inhibition at 20 µM (Aspergillus niger [23]): 8 mm; zone of inhibition at 20 µM (Escherichia coli [24]): 17 mm; MIC (Aspergillus niger [25]): 40 µM (≈ 35.6 µg/mL); zone of inhibition at 40 µM (Staphylococcus aureus [26]): 18 mm; IC50 (QG-56): 50 µM; zone of inhibition at 20 µM (Trichoderma viride [27]): 18 mm; MIC (Aspergillus flavus [28]): 80 µM (≈ 71.1 µg/mL); MIC (Pseudomonas aeruginosa [29]): 40 µM (≈ 35.6 µg/mL); inhibition in vivo at 200 mg/kg (Mus musculus): 40.3%; IC50 (HepG2): 50 µM; zone of inhibition at 40 µM (Aspergillus flavus [30]): 11 mm; zone of inhibition at 80 µM (Staphylococcus aureus [31]): 23 mm; zone of inhibition at 80 µM (Aspergillus flavus [32]): 12 mm; zone of inhibition at 80 µM (Bacillus cereus [33]): 21 mm; zone of inhibition at 80 µM (Escherichia coli [34]): 23 mm; zone of inhibition at 40 µM (Trichoderma viride [35]): 19 mm; zone of inhibition at 20 µM (Staphylococcus aureus [36]): 13 mm
